In paper PMC12216437 (Scientific Reports, 2025):
Converted amounts (≈) assume the structure as drawn. Non-standard residues stand in square brackets, D forms with d. Residues, ends and D or L forms follow the SMILES beside them. hArg = N=C(N)NCCCC[C@H](N)C(=O)O

Columns and labels:
[1] = system: E. coli ATCC 8739; assay: Resistance development assay; type: cell-based; settings: for fold increase in MIC: E. coli ATCC 8739, sub-MIC exposure; for MIC: Escherichia coli, ATCC8739
[2] = system: E. coli ATCC 8739; assay: Cytoplasmic membrane depolarization assay; type: cell-based; settings: E. coli ATCC 8739, membrane depolarisation
Method in brief: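 E. coli ATCC 8739 washed twice and resuspended to OD600 0.05 in 5 mM HEPES (pH 7.4) with 20 mM glucose and 100 mM KCl. Cells incubated 1 h in the dark with Disc3(5) solution (20 µM). Baseline read every 1 min for 5 min ([…]/em 645 nm). Peptide at various concentrations or melittin control then added; read every 1 min for 15 min.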

[3] = LPS-binding assay; settings: BC displacement, peptide 0.5-32 μM
Method in brief: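 BODIPY-TR cadaverine displacement: LPS (25 µg/mL) preincubated with BC dye (2.5 µg/mL) for 4 h at room temperature. Peptides, with melittin as positive control, prepared at 0.5–32 µM in Tris–HCl pH 7.4 and combined with LPS–BC mixture for 1 h at 37 °C. Fluorescence read at ex 590/em 645 nm; triplicates, independent experiments.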

[4] = system: E. coli ATCC 8739; assay: Thermal and trypsin sensitivity; type: cell-based; settings: for MIC, 80 °C: E. coli ATCC 8739, peptide heated at 80 °C for 10 min, no trypsin; for MBC, Control / MIC, Control: E. coli ATCC 8739, untreated peptide
[5] = system: E. coli ATCC 8739; assay: Salts and serum sensitivity; type: cell-based; settings: for MIC, NH4+: E. coli ATCC 8739, 6 μM NH4Cl; for MIC, Zn2+: E. coli ATCC 8739, 8 mM ZnCl2; for MBC, Serum 10% / MIC, Serum 10%: E. coli ATCC 8739, 10% FBS
[6] = system: Wax Moth Larvae (Galleria mellonella); assay: In vivo toxicity in larvae; settings: uninfected larvae, 4 × MIC of peptide 7, five-day observation
Method in brief: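 Uninfected Galleria mellonella larvae (250 ± 20 mg), ten per group, given test compound at 4 × MIC; PBS as vehicle-only group. Kept at 24 °C and survival scored every 24 h for five days.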

[7] = E. coli ATCC 8739, 2.5 mM CaCl2

In the case of `CNC(C)C1CCC(N)C(OC2C(N)CC(N)C(OC3OCC(C)(O)C(NC)C3O)C2O)O1` (stereo not drawn) [Gentamicin], the “fold increase in MIC” value ([1]; twenty passages (twenty days)) is reported as 32 fold and the MIC [1] is reported as 2 µM (≈ 0.955 µg/mL).
With `CC[C@H](C)[C@H](NC(=O)CN)C(=O)NCC(=O)N[C@@H](C)C(=O)N[C@H](C(=O)N[C@@H](CC(C)C)C(=O)N[C@@H](CCCCN)C(=O)N[C@H](C(=O)N[C@@H](CC(C)C)C(=O)N[C@H](C(=O)N[C@H](C(=O)NCC(=O)N[C@@H](CC(C)C)C(=O)N1CCC[C@H]1C(=O)N[C@@H](C)C(=O)N[C@@H](CC(C)C)C(=O)N[C@H](C(=O)N[C@@H](CO)C(=O)N[C@@H](Cc1c[nH]c2ccccc12)C(=O)N[C@H](C(=O)N[C@@H](CCCCN)C(=O)N[C@@H](CCCNC(=N)N)C(=O)N[C@@H](CCCCN)C(=O)N[C@@H](CCCNC(=N)N)C(=O)N[C@@H](CCC(N)=O)C(=O)N[C@@H](CCC(N)=O)C(N)=O)[C@@H](C)CC)[C@@H](C)CC)[C@@H](C)O)[C@@H](C)O)C(C)C)C(C)C` [Melittin] the “concentration at maximum Disc3(5) fluorescence” value [2] was 2 µM, the “incubation time to maximum Disc3(5) fluorescence” value [2] was 3 min and the “concentration at which LPS-binding affinity peaked” value [3] was 16 µM. For the same compound, the “fold increase of MIC and MBC values” ([4]; E. coli ATCC 8739, 0.25 mg/mL trypsin) was 32 fold, the MIC, 80 °C [4] was 2 µM (≈ 5.69 µg/mL) and the MBC, Control [4] was 2 µM (≈ 5.69 µg/mL). The MIC, Control [4] was 2 µM (≈ 5.69 µg/mL).
For `CO[C@H]1/C=C/O[C@@]2(C)Oc3c(C)c(O)c4c(O)c(c(/C=N/N5CCN(C)CC5)c(O)c4c3C2=O)NC(=O)/C(C)=C\C=C\[C@H](C)[C@H](O)[C@@H](C)[C@@H](O)[C@@H](C)[C@H](OC(C)=O)[C@@H]1C` [Rifampicin], the “fold increase in MIC” value ([1]; within five passages) was 512 fold and the MIC [1] was 8 µM (≈ 6.58 µg/mL).
With `CC[C@H](C)[C@H](NC(=O)[C@H](CO)NC(=O)[C@H](CO)NC(=O)[C@H](Cc1ccccc1)NC(=O)CN)C(=O)N[C@@H](Cc1ccccc1)C(=O)N[C@@H](CCCCNC(=N)N)C(=O)NCC(=O)N[C@H](C(=O)N[C@@H](C)C(=O)N[C@@H](CCCCNC(=N)N)C(=O)N[C@@H](Cc1ccccc1)C(=O)N[C@@H](C)C(=O)N[C@@H](CO)C(=O)N[C@@H](CCCCNC(=N)N)C(=O)NCC(=O)N[C@@H](CC(C)C)C(=O)NCC(=O)N[C@@H](CCCCNC(=N)N)C(N)=O)C(C)C` [Peptide 7, [hArg^7,11,15,19]-des-(Asp20-Cys37)-E2P] (H-GFSSIF[hArg]GVA[hArg]FAS[hArg]GLG[hArg]-NH2) the “MIC, Fe3+” value ([5]; E. coli ATCC 8739, 4 μM FeCl3) was 2 µM, the MIC, NH4+ [5] was 2 µM and the MIC, K+ ([5]; E. coli ATCC 8739, 0.5 mM KCl) was 2 µM. It also gave an MIC, Mg2+ ([5]; E. coli ATCC 8739, 1 mM MgCl2) of 8 µM, an MBC, Ca2+ [5, 7] of 64 µM and an MIC, Ca2+ [5, 7] of 64 µM. For the same compound, the MIC, Zn2+ [5] was 4 µM, the MBC, Serum 10% [5] was 4 µM and the MIC, Serum 10% [5] was 4 µM. The “effect on survival of larvae (toxicity)” value [6] was “did not affect the survival of the larvae”, the MIC, 80 °C [4] was 2 µM (≈ 4.19 µg/mL) and the MBC, Control [4] was 2 µM (≈ 4.19 µg/mL). For the same compound, the MIC, Control [4] was 2 µM (≈ 4.19 µg/mL).
`C[C@H](NC(=O)[C@H](Cc1c[nH]c2ccccc12)NC(=O)CNC(=O)[C@H](CCCNC(=N)N)NC(=O)[C@H](Cc1c[nH]c2ccccc12)NC(=O)[C@H](Cc1c[nH]c2ccccc12)NC(=O)[C@H](CO)NC(=O)[C@H](CO)NC(=O)[C@H](Cc1c[nH]c2ccccc12)NC(=O)CN)C(=O)N[C@@H](CCCCN)C(=O)N[C@@H](Cc1c[nH]c2ccccc12)C(=O)N[C@@H](C)C(=O)N[C@@H](CO)C(=O)N[C@@H](CCCCN)C(=O)NCC(=O)N[C@@H](Cc1c[nH]c2ccccc12)C(=O)NCC(=O)N[C@@H](CCCCN)C(N)=O` [Peptide 6, [Trp^2,5,6,9,12,17]-des-(Asp20-Cys37)-E2P] (H-GWSSWWRGWAKWASKGWGK-NH2) gave an MIC, NH4+ [5] of 4 µM, an MBC, Mg2+ ([5]; E. coli ATCC 8739, 1 mM MgCl2) of 32 µM and an MIC, Mg2+ ([5]; E. coli ATCC 8739, 1 mM MgCl2) of 32 µM. The MIC, Zn2+ [5] was 4 µM, the MBC, Serum 10% [5] was 4 µM and the MIC, Serum 10% [5] was 4 µM. The MBC, Serum 20% ([5]; E. coli ATCC 8739, 20% FBS) was 8 µM and the MIC, Serum 20% ([5]; E. coli ATCC 8739, 20% FBS) was 8 µM.
In the case of `CO/N=C(\C(=O)N[C@@H]1C(=O)N2C(C(=O)O)=C(COC(C)=O)CS[C@H]12)c1csc(N)n1` [Cefotaxime], the “fold increase in MIC” value ([1]; twenty passages (twenty days)) is reported as 32 fold and the MIC [1] is reported as 1 µM (≈ 0.455 µg/mL).
With `CCn1cc(C(=O)O)c(=O)c2cc(F)c(N3CCNCC3)cc21` [Norfloxacin] the “fold increase in MIC” value ([1]; twenty passages (twenty days)) was 512 fold and the MIC [1] was 0.25 µM (≈ 0.0798 µg/mL).
